From ChEMBL document CHEMBL4819043, “1,3-Benzodioxole-based fibrate derivatives as potential hypolipidemic and hepatoprotective agents” (2021)
Active and inactive are the calls of the source. The calls are words filed in the database; no cut-off is given here.

Assays:
[1] = test system: Mus musculus; test: Hypolipidemic activity in KM mouse model of Triton WR 1339-induced hyperlipidemia assessed as reduction in serum TG level at 0.362 mmol/Kg, IG administered for 1 week and measured on day 7; assay type: functional, organism-based; conditions: time 1.0 weeks
[2] = test system: Mus musculus; test: Hypolipidemic activity in KM mouse model of Triton WR 1339-induced hyperlipidemia assessed as reduction in serum TC level at 0.362 mmol/Kg, IG administered for 1 week and measured on day 7; assay type: functional, organism-based; conditions: time 1.0 weeks
[3] = test system: Mus musculus; test: Hypolipidemic activity in mouse model of HFD-induced hyperlipidemia assessed as reduction in serum TG level at 13 mg/kg, IG; assay type: functional, organism-based
Procedure, shortened: (§1)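 Mice with high-fat-diet-induced hyperlipidemia, given 67 or 13 mg/kg intragastrically. Serum was assayed for TC, TG, HDL-C and LDL-C, for SOD, GSH-PX and MDA, for IL-6 and TNF-α, and for AST and ALT. Values were compared with the model group. n = 12 per group; mean ± SEM.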

[4] = test system: Mus musculus; test: Hypolipidemic activity in mouse model of HFD-induced hyperlipidemia assessed as reduction in serum LDL-C level at 13 mg/kg, IG; assay type: functional, organism-based; procedure, shortened: as §1
[5] = test system: Mus musculus; test: Hypolipidemic activity in mouse model of HFD-induced hyperlipidemia assessed as reduction in serum TC level at 13 mg/kg, IG; assay type: functional, organism-based; procedure, shortened: as §1
[6] = test system: Mus musculus; test: Antioxidant activity in mouse model of HFD-induced hyperlipidemia assessed as increase in GSH-PX level at 13 mg/kg, IG; assay type: functional, organism-based; procedure, shortened: as §1
[7] = test system: Mus musculus; test: Antioxidant activity in mouse model of HFD-induced hyperlipidemia assessed as decrease in MDA level at 13 mg/kg, IG; assay type: functional, organism-based; procedure, shortened: as §1
[8] = test system: Mus musculus; test: Hepatoprotective activity against mouse model of HFD-induced hyperlipidemia assessed as decrease in AST level at 13 mg/kg, IG; assay type: functional, organism-based; procedure, shortened: as §1
[9] = test system: Mus musculus; test: Hepatoprotective activity against mouse model of HFD-induced hyperlipidemia assessed as decrease in ALT level at 13 mg/kg, IG; assay type: functional, organism-based; procedure, shortened: as §1
[10] = test system: Mus musculus; test: Hypolipidemic activity in mouse model of HFD-induced hyperlipidemia assessed as reduction in number of lipid droplets in liver at 13 mg/kg, IG by oil red-O staining based assay; assay type: functional, organism-based
Procedure, shortened: (§2)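 Livers from mice with high-fat-diet-induced hyperlipidemia, dosed intragastrically at 67 or 13 mg/kg. Liver sections were stained for lipid (oil red O; Sudan III with hematoxylin, 100×), and relative hepatic lipid accumulation was quantified. Mean of six independent experiments ± SEM, compared with the model group.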

[11] = test system: Mus musculus; test: Upregulation of PPAR-alpha expression in mouse model of HFD-induced hyperlipidemia at 13 mg/kg, IG by Western blot analysis; assay type: functional, organism-based
Procedure, shortened: (§3)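 Hepatic PPAR-α expression measured in liver tissue of mice with high-fat-diet-induced hyperlipidemia, dosed intragastrically at 67 or 13 mg/kg. Compared with the model group. n = 6; mean ± SEM.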

[12] = test system: Mus musculus; test: Hypolipidemic activity in mouse model of HFD-induced hyperlipidemia assessed as increase in serum HDL-C level at 13 mg/kg, IG relative to control; assay type: functional; procedure, shortened: as §1
[13] = test system: Mus musculus; test: Hypolipidemic activity in KM mouse model of Triton WR 1339-induced hyperlipidemia assessed as reduction in serum MDA level at 0.362 mmol/Kg, IG administered for 1 week and measured on day 7; assay type: functional, organism-based; conditions: time 1.0 weeks
[14] = test system: Mus musculus; test: Hypolipidemic activity in KM mouse model of Triton WR 1339-induced hyperlipidemia assessed as reduction in serum TG level at 0.121 mmol/Kg, IG administered for 1 week and measured on day 7 relative to control; assay type: functional; set-up: scale not given: the % may be the effect or the level left; conditions: time 1 weeks
[15] = test system: Mus musculus; test: Hypolipidemic activity in KM mouse model of Triton WR 1339-induced hyperlipidemia assessed as reduction in serum TG level at 0.362 mmol/Kg, IG administered for 1 week and measured on day 7 relative to control; assay type: functional; set-up: scale not given: the % may be the effect or the level left; conditions: time 1 weeks
[16] = test system: Mus musculus; test: Hypolipidemic activity in KM mouse model of Triton WR 1339-induced hyperlipidemia assessed as reduction in serum TG level at 1.086 mmol/Kg, IG administered for 1 week and measured on day 7 relative to control; assay type: functional; set-up: scale not given: the % may be the effect or the level left; conditions: time 1 weeks
[17] = test system: Mus musculus; test: Hypolipidemic activity in KM mouse model of Triton WR 1339-induced hyperlipidemia assessed as reduction in serum TC level at 0.121 mmol/Kg, IG administered for 1 week and measured on day 7 relative to control; assay type: functional; set-up: scale not given: the % may be the effect or the level left; conditions: time 1 weeks
[18] = test system: Mus musculus; test: Hypolipidemic activity in KM mouse model of Triton WR 1339-induced hyperlipidemia assessed as reduction in serum TC level at 0.362 mmol/Kg, IG administered for 1 week and measured on day 7 relative to control; assay type: functional; set-up: scale not given: the % may be the effect or the level left; conditions: time 1 weeks
[19] = test system: Mus musculus; test: Hypolipidemic activity in KM mouse model of Triton WR 1339-induced hyperlipidemia assessed as reduction in serum TC level at 1.086 mmol/Kg, IG administered for 1 week and measured on day 7 relative to control; assay type: functional; set-up: scale not given: the % may be the effect or the level left; conditions: time 1 weeks
[20] = test system: Mus musculus; test: Hypolipidemic activity in KM mouse model of Triton WR 1339-induced hyperlipidemia assessed as reduction in serum TG level administered IG for 1 week and measured on day 7; assay type: functional, organism-based; conditions: time 1.0 weeks
[21] = test system: Mus musculus; test: Hypolipidemic activity in KM mouse model of Triton WR 1339-induced hyperlipidemia assessed as reduction in serum TC level administered IG for 1 week and measured on day 7 relative to control; assay type: functional, organism-based; conditions: time 1.0 weeks
[22] = test system: Mus musculus; test: Hypolipidemic activity in mouse model of HFD-induced hyperlipidemia assessed as reduction in serum TG level at 67 mg/kg, IG; assay type: functional, organism-based; procedure, shortened: as §1
[23] = test system: Mus musculus; test: Hypolipidemic activity in mouse model of HFD-induced hyperlipidemia assessed as reduction in serum LDL-C level at 67 mg/kg, IG; assay type: functional, organism-based; procedure, shortened: as §1
[24] = test system: Mus musculus; test: Hypolipidemic activity in mouse model of HFD-induced hyperlipidemia assessed as reduction in serum TC level at 67 mg/kg, IG; assay type: functional, organism-based; procedure, shortened: as §1
[25] = test system: Mus musculus; test: Antioxidant activity in mouse model of HFD-induced hyperlipidemia assessed as increase in SOD level at 67 mg/kg, IG; assay type: functional, organism-based; procedure, shortened: as §1
[26] = test system: Mus musculus; test: Antioxidant activity in mouse model of HFD-induced hyperlipidemia assessed as increase in GSH-PX level at 67 mg/kg, IG; assay type: functional, organism-based; procedure, shortened: as §1
[27] = test system: Mus musculus; test: Antioxidant activity in mouse model of HFD-induced hyperlipidemia assessed as decrease in MDA level at 67 mg/kg, IG; assay type: functional, organism-based; procedure, shortened: as §1
[28] = test system: Mus musculus; test: Antiinflammatory activity against mouse model of HFD-induced hyperlipidemia assessed as decrease in TNF-alpha level at 67 mg/kg, IG; assay type: functional, organism-based; procedure, shortened: as §1
[29] = test system: Mus musculus; test: Antiinflammatory activity against mouse model of HFD-induced hyperlipidemia assessed as decrease in IL-6 level at 67 mg/kg, IG; assay type: functional, organism-based; procedure, shortened: as §1
[30] = test system: Mus musculus; test: Hepatoprotective activity against mouse model of HFD-induced hyperlipidemia assessed as decrease in AST level at 67 mg/kg, IG; assay type: functional, organism-based; procedure, shortened: as §1
[31] = test system: Mus musculus; test: Hepatoprotective activity against mouse model of HFD-induced hyperlipidemia assessed as decrease in ALT level at 67 mg/kg, IG; assay type: functional, organism-based; procedure, shortened: as §1
[32] = test system: Mus musculus; test: Hypolipidemic activity in mouse model of HFD-induced hyperlipidemia assessed as reduction in number of lipid droplets in liver at 67 mg/kg, IG by oil red-O staining based assay; assay type: functional, organism-based; procedure, shortened: as §2
[33] = test system: Mus musculus; test: Upregulation of PPAR-alpha expression in mouse model of HFD-induced hyperlipidemia at 67 mg/kg, IG by Western blot analysis; assay type: functional, organism-based; procedure, shortened: as §3
[34] = test system: Mus musculus; test: Hypolipidemic activity in mouse model of HFD-induced hyperlipidemia assessed as increase in serum HDL-C level at 67 mg/kg, IG relative to control; assay type: functional; procedure, shortened: as §1

O=C(CCCOc1ccc2c(c1)OCO2)Oc1ccc2c(c1)OCO2
Activity [1]: Active | Activity [2]: Active

O=C(O)COc1ccc2c(c1)OCO2
Activity [1]: Active

O=C(COc1ccc2c(c1)OCO2)Oc1ccc2c(c1)OCO2
Activity [1]: Active | Activity [2]: Active

CC(C)OC(=O)C(C)(C)Oc1ccc(C(=O)c2ccc(Cl)cc2)cc1 [FENOFIBRATE]
Activity [3]: Active | Activity [4]: Active | Activity [5]: inactive | Activity [6]: Active | Activity [7]: inactive | Activity [8]: inactive | Activity [9]: inactive | Activity [10]: Active | Activity [11]: Active | Activity [12]: 20%

CCOC(=O)CCCOc1ccc2c(c1)OCO2
Activity [1]: Active | Activity [2]: Active

CCOC(=O)COc1ccc2c(c1)OCO2
Activity [2]: Active

O=C(CCCCOc1ccc2c(c1)OCO2)Oc1ccc2c(c1)OCO2
Activity [1]: Active | Activity [2]: Active | Activity [13]: Active

CCOC(=O)CCCCCOc1ccc2c(c1)OCO2
Activity [1]: Active | Activity [2]: Active

CCOC(=O)CCCCOc1ccc2c(c1)OCO2
Activity [2]: Active

O=C(CCCCCOc1ccc2c(c1)OCO2)Oc1ccc2c(c1)OCO2
Activity [1]: Active | Activity [2]: Active | Activity [13]: Active | Activity [14]: 10.4% | Activity [15]: 68.8% | Activity [16]: 74.1% | Activity [17]: 14.3% | Activity [18]: 67.3% | Activity [19]: 70.1% | Activity [20]: Dose-Dependent Effect | Activity [21]: Dose-Dependent Effect | Activity [22]: Active | Activity [23]: Active | Activity [24]: Active | Activity [25]: Active | Activity [26]: Active | Activity [27]: Active | Activity [28]: Active | Activity [29]: Active | Activity [30]: Active | Activity [31]: Active | Activity [32]: Active | Activity [33]: Active | Activity [34]: 15%

O=C(O)CCCCOc1ccc2c(c1)OCO2
Activity [1]: Active | Activity [2]: Active

O=C(O)CCCCCOc1ccc2c(c1)OCO2
Activity [1]: Active | Activity [2]: Active
